# Laboratory results reported in ChEMBL document CHEMBL3108710, “Discovery of a novel class of dimeric Smac mimetics as potent IAP antagonists resulting in a clinical candidate for the treatment of cancer (AZD5582)” (J Med Chem, 2013).
# The source made the active and inactive calls. No cut-off for these calls is given here.
# Experiments:
# [1] = Chemical stability of the compound assessed as amide hydrolysis at pH >8; assay type: physicochemical
# [2] = Chemical stability of the compound assessed as amide hydrolysis at pH 1; assay type: physicochemical; conditions: buffer
# [3] = Photostability of the compound; assay type: physicochemical
# [4] = Hydrolytic stability of the compound at pH 4 to 6; assay type: physicochemical; conditions: buffer
# [5] = target: T1, E3 ubiquitin-protein ligase XIAP (Homo sapiens, UniProt P98170); assay: Displacement of AbuRPFK-5FAM from GST-tagged XIAP BIR2 domain ([…] to P260) (unknown origin) after 20 mins by fluorescence polarization assay
# How it was run: (§1)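 Competitive fluorescence polarization binding assay. Measures displacement of a 5-carboxyfluorescein-tagged synthetic peptide from the AVPI groove of the isolated BIR domain.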
# [6] = target: T2, Baculoviral IAP repeat-containing protein 3 (Homo sapiens, UniProt Q13489); assay: Displacement of AbuRPFK-5FAM from GST-tagged cIAP2 BIR3 domain (I235 to A336) (unknown origin) after 20 mins by fluorescence polarization assay; how it was run: as §1
# [7] = AUC in Han Wistar rat at 0.5 mg/kg, iv by LC-MS/MS analysis; assay type: ADME, organism-based; parameters: dose 0.5 mg/kg, route intravenous; conditions: plasma
# How it was run: (§2)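 Rat PK after a single intravenous bolus. Parameters derived from plasma levels: total plasma clearance, steady-state volume of distribution, half-life and AUC.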
# [8] = Elimination half life in Han Wistar rat at 0.5 mg/kg, iv by LC-MS/MS analysis; assay type: ADME, organism-based; parameters: dose 0.5 mg/kg, route intravenous; conditions: in vivo, read-out: beta t1/2 (converted); how it was run: as §2
# [9] = Volume of distribution at steady state in Han Wistar rat at 0.5 mg/kg, iv by LC-MS/MS analysis; assay type: ADME, organism-based; parameters: dose 0.5 mg/kg, route intravenous; conditions: in vivo, read-out: Vdss; how it was run: as §2
# [10] = Total plasma clearance in Han Wistar rat at 0.5 mg/kg, iv by LC-MS/MS analysis; assay type: ADME, organism-based; parameters: dose 0.5 mg/kg, route intravenous; how it was run: as §2
# [11] = Apparent permeability from apical to basolateral side in human Caco2 cells; assay type: ADME, cell-based; conditions: Caco-2
# [12] = tested on: MDA-MB-231; assay: Antiproliferative activity against human MDA-MB-231 cells assessed as growth inhibition after 48 hrs by Alamar Blue assay; assay type: functional; conditions: MDA-MB-231, 48 h
# [13] = target: T3, Baculoviral IAP repeat-containing protein 2 (Homo sapiens, UniProt Q13490); assay: Binding affinity to cIAP1 in human MDA-MB-231 cells assessed as induction of protein degradation after 1 hr by ELISA; assay type: cell-based
# [14] = target: T1, E3 ubiquitin-protein ligase XIAP; assay: Displacement of AbuRPFK-5FAM from GST-tagged XIAP BIR3 domain (N252 to E350) (unknown origin) after 20 mins by fluorescence polarization assay; how it was run: as §1
# [15] = target: T3, Baculoviral IAP repeat-containing protein 2; assay: Displacement of AbuRPFK-5FAM from GST-tagged cIAP1 BIR3 domain (L250 to G350) (unknown origin) after 20 mins by fluorescence polarization assay; how it was run: as §1
# [16] = Aqueous equilibrium solubility of compound in phosphate buffer at pH 7.4 after 24 hrs by HPLC-UV analysis; assay type: physicochemical
# [17] = tested on: BT-549; assay: Growth inhibition of human BT549 cells; assay type: functional, cell-based
# [18] = tested on: 647-V; assay: Growth inhibition of human 647V cells; assay type: functional, cell-based
# [19] = tested on: MIA PaCa-2; assay: Growth inhibition of human MIAPaCa2 cells; assay type: functional, cell-based
# [20] = organism: Homo sapiens; assay: Growth inhibition of human 97-7 cells; assay type: functional
# [21] = tested on: MDA-MB-231; assay: Antitumor activity against human MDA-MB-231 cells xenografted in CB17 SCID mouse assessed as tumor growth inhibition at 0.1 to 3 mg/kg, iv administered once a week for 2 weeks measured twice a week for 78 days; assay type: functional, organism-based
# How it was run: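 MDA-MB-231 tumors were implanted orthotopically in mice and grown to about 120 mm³ average. Vehicle or compound was then given intravenously once weekly for 2 weeks, at 0.1, 0.5 or 3.0 mg/kg. Tumor volume was measured twice weekly for 78 days and reported as geometric mean ± SE.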
# [22] = tested on: Mus musculus; assay: Induction of caspase-3 cleavage in tumor of CB17 SCID mouse xenografted with human MDA-MB-231 cells at 0.05 to 3 mg/kg, iv after 4 to 18 hrs by ELISA; assay type: functional, organism-based
# How it was run: (§3)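 Mice bearing MDA-MB-231 xenografts received a single intravenous dose. Intratumoral cIAP1 protein and cleaved caspase-3 levels were measured at 4, 6 and 18 h postdose.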
# [23] = tested on: Mus musculus; assay: Induction of cIAP1 degradation in tumor of CB17 SCID mouse xenografted with human MDA-MB-231 cells at 0.05 to 3 mg/kg, iv up to 18 hrs by ELISA; assay type: functional, organism-based; how it was run: as §3
# [24] = tested on: MDA-MB-231; assay: Induction of apoptosis in human MDA-MB-231 cells assessed as cell death at 0.5 to 1.5 nM preincubated for 1 to 3 hrs followed by compound-washout measured after 72 hrs by MTS assay; assay type: functional, cell-based
# How it was run: (§4)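 MDA-MB-231 cells were exposed to increasing compound concentrations for 1 or 3 h, rinsed, then given drug-free medium. Active caspase-3 per well was read at 24 h total. Survival was measured by MTS at 72 h total; 0% survival means complete cell death.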
# [25] = tested on: MDA-MB-231; assay: Induction of apoptosis in human MDA-MB-231 cells assessed as caspase-3 cleavage at 0.5 to 1.5 nM preincubated for 1 to 3 hrs followed by compound-washout measured after 24 hrs by luciferase reporter gene assay; assay type: functional, cell-based; how it was run: as §4
# [26] = target: T1, E3 ubiquitin-protein ligase XIAP; assay: Inhibition of XIAP-caspase-9 interaction in human MDA-MB-231 cells at 1 uM after 4 hrs by immunoprecipitation assay; assay type: cell-based
# How it was run: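 MDA-MB-231 cells were left untreated or exposed to 1 μM compound for 4 h. Caspase-9 was immunoprecipitated from the lysates, and caspase-9–XIAP complexes were detected by blotting.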
# [27] = target: T1, E3 ubiquitin-protein ligase XIAP; assay: Binding affinity to XIAP in human MDA-MB-231 cells assessed as effect on protein level at 0.1 to 100 nM after 4 hrs by Western blotting analysis; assay type: cell-based
# How it was run: (§5)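 MDA-MB-231 cells were treated with a range of compound concentrations. IAP protein levels were assessed by western blot: cIAP2 after 1 h, XIAP after 4 h.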
# [28] = target: T2, Baculoviral IAP repeat-containing protein 3; assay: Binding affinity to cIAP2 in human MDA-MB-231 cells assessed as induction of protein degradation at 0.03 to 1 nM after 1 hr by Western blotting analysis; assay type: cell-based; how it was run: as §5
# [29] = target: T3, Baculoviral IAP repeat-containing protein 2; assay: Binding affinity to cIAP1 in human MDA-MB-231 cells assessed as induction of protein degradation after 1 hr by Western blotting analysis; assay type: cell-based
# [30] = AUC in Han Wistar rat at 1 mg/kg, iv by LC-MS/MS analysis; assay type: ADME, organism-based; parameters: dose 1 mg/kg, route intravenous; conditions: plasma; how it was run: as §2
# [31] = Elimination half life in Han Wistar rat at 1 mg/kg, iv by LC-MS/MS analysis; assay type: ADME, organism-based; parameters: dose 1 mg/kg, route intravenous; conditions: in vivo, read-out: beta t1/2 (converted); how it was run: as §2
# [32] = Volume of distribution at steady state in Han Wistar rat at 1 mg/kg, iv by LC-MS/MS analysis; assay type: ADME, organism-based; parameters: dose 1 mg/kg, route intravenous; conditions: in vivo, read-out: Vdss; how it was run: as §2
# [33] = Total plasma clearance in Han Wistar rat at 1 mg/kg, iv by LC-MS/MS analysis; assay type: ADME, organism-based; parameters: dose 1 mg/kg, route intravenous; how it was run: as §2
# [34] = AUC in Han Wistar rat at 0.8 mg/kg, iv by LC-MS/MS analysis; assay type: ADME, organism-based; parameters: dose 0.8 mg/kg, route intravenous; conditions: plasma; how it was run: as §2
# [35] = Elimination half life in Han Wistar rat at 0.8 mg/kg, iv by LC-MS/MS analysis; assay type: ADME, organism-based; parameters: dose 0.8 mg/kg, route intravenous; conditions: in vivo, read-out: beta t1/2 (converted); how it was run: as §2
# [36] = Volume of distribution at steady state in Han Wistar rat at 0.8 mg/kg, iv by LC-MS/MS analysis; assay type: ADME, organism-based; parameters: dose 0.8 mg/kg, route intravenous; conditions: in vivo, read-out: Vdss; how it was run: as §2
# [37] = Total plasma clearance in Han Wistar rat at 0.8 mg/kg, iv by LC-MS/MS analysis; assay type: ADME, organism-based; parameters: dose 0.8 mg/kg, route intravenous; how it was run: as §2
# [38] = Aqueous solubility of the compound at pH 4 to 6; assay type: physicochemical
# T3 sequence (Q13490 whole entry, the tested form may be a part): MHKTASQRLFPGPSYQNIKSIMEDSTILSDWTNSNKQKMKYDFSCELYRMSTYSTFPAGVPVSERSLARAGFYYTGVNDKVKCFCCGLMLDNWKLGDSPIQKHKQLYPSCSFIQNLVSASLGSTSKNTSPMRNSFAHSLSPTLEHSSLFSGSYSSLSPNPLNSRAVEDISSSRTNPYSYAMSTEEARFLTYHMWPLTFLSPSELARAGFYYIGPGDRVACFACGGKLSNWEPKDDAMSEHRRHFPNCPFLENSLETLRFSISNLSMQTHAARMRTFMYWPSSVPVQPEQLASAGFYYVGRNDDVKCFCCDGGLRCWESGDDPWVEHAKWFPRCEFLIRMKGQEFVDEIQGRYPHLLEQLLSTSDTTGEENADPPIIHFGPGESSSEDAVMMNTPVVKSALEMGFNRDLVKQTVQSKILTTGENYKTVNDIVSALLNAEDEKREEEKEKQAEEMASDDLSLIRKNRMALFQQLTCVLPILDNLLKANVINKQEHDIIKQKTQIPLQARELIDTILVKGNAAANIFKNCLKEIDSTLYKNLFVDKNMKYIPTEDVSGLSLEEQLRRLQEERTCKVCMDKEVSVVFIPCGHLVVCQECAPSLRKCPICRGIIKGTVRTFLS
# T1 sequence (P98170 whole entry, the tested form may be a part): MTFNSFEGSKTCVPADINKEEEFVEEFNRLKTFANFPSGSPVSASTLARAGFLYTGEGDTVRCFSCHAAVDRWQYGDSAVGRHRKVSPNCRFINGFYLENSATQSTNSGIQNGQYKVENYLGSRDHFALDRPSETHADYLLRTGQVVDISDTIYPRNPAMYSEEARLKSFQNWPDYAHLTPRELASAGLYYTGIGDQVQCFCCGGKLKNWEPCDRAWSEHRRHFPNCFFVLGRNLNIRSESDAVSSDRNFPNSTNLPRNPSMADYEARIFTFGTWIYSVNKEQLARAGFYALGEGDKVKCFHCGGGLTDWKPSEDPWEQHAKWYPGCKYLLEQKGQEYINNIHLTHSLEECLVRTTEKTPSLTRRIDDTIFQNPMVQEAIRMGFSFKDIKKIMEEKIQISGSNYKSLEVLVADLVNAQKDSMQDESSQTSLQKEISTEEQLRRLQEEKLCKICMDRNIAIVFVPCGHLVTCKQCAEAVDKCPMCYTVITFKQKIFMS
# T2 sequence (Q13489 whole entry, the tested form may be a part): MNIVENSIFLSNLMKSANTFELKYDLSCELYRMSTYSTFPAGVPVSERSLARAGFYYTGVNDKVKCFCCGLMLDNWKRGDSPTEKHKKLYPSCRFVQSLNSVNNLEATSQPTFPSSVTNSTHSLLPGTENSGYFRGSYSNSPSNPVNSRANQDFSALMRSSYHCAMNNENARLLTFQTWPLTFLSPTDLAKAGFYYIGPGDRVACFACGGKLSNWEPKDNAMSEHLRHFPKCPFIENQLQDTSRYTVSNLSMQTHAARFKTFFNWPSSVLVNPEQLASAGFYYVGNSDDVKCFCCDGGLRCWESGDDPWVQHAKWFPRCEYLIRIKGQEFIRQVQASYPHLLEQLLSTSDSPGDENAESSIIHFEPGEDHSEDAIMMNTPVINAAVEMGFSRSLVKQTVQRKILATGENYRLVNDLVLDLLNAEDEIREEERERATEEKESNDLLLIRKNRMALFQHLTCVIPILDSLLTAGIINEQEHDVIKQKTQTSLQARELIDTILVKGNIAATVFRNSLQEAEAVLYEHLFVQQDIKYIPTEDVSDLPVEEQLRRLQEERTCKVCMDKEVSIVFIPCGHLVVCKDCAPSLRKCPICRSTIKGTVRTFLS
structure (smiles),measurement,setting,value
CN[C@@H](C)C(=O)N[C@H](C(=O)N1CCC[C@H]1C(=O)N[C@H]1c2ccccc2C[C@H]1OCC#CC#CCO[C@@H]1Cc2ccccc2[C@@H]1NC(=O)[C@@H]1CCCN1C(=O)[C@@H](NC(=O)[C@H](C)NC)C1CCCCC1)C1CCCCC1 [listing 1 of 2 here],Stability,[1],Unstable
same,Stability,[2],Unstable
same,Stability,[3],Stable
same,Stability,[4],Stable
same,IC50,[5],21 nM
same,IC50,[6],21 nM
same,AUC,[7],166 ng·h/mL
same,half-life,[8],0.5 h
same,Vd,[9],0.8 L/kg
same,clearance,[10],50 mL/min/kg
same,Papp A→B,[11],< 0.1 ×10⁻⁶ cm/s
same,GI50,[12],< 0.06 nM
same,EC50,[13],0.1 nM
same,IC50,[14],15 nM
same,IC50,[15],15 nM
CN[C@@H](C)C(=O)N[C@H](C(=O)N1CCC[C@H]1C(=O)N[C@H]1c2ccccc2C[C@H]1OCC#CC#CCO[C@@H]1Cc2ccccc2[C@@H]1NC(=O)[C@@H]1CCCN1C(=O)[C@@H](NC(=O)[C@H](C)NC)C(C)(C)C)C(C)(C)C,Papp A→B,[11],< 0.1 ×10⁻⁶ cm/s
same,solubility thermodynamic at 24 h,[16],> 1000 µM
same,GI50,[12],< 2.4 nM
same,EC50,[13],0.4 nM
CN[C@@H](C)C(=O)N[C@H](C(=O)N1CCC[C@H]1C(=O)N[C@H]1c2ccccc2C[C@H]1NC(=O)c1ccc(C(=O)N[C@@H]2Cc3ccccc3[C@@H]2NC(=O)[C@@H]2CCCN2C(=O)[C@@H](NC(=O)[C@H](C)NC)C2CCCCC2)cc1)C1CCCCC1,AUC,[7],230 ng·h/mL
same,half-life,[8],6.6 h
same,Vd,[9],1.4 L/kg
same,clearance,[10],37 mL/min/kg
same,GI50,[12],6 nM
same,EC50,[13],124 nM
same,inhibition,[15],Active
CN[C@@H](C)C(=O)N[C@H](C(=O)N1CCC[C@H]1C(=O)N[C@H]1c2ccccc2C[C@H]1OCC#CC#CCO[C@@H]1Cc2ccccc2[C@@H]1NC(=O)[C@@H]1CCCN1C(=O)[C@@H](NC(=O)[C@H](C)NC)C1CCCCC1)C1CCCCC1 [listing 2 of 2 here],growth inhibition (GI),[17],Active
same,growth inhibition (GI),[18],Active
same,growth inhibition (GI),[19],Active
same,growth inhibition (GI),[20],Active
same,TGI,[21],Active
same,Activity,[22],Active
same,Activity,[23],Active
same,Activity,[24],Active
same,Activity,[25],Active
same,inhibition,[26],Active
same,Activity,[27],inactive
same,Activity,[28],Active
same,Activity,[29],Dose-dependent effect
CN[C@@H](C)C(=O)N[C@H](C(=O)N1CCC[C@H]1C(=O)N[C@H]1c2ccccc2C[C@H]1OCCOCCO[C@@H]1Cc2ccccc2[C@@H]1NC(=O)[C@@H]1CCCN1C(=O)[C@@H](NC(=O)[C@H](C)NC)C1CCCCC1)C1CCCCC1,AUC,[30],206 ng·h/mL
same,half-life,[31],1.2 h
same,Vd,[32],1.9 L/kg
same,clearance,[33],80 mL/min/kg
same,GI50,[12],< 0.1 nM
same,EC50,[13],0.6 nM
CN[C@@H](C)C(=O)N[C@H](C(=O)N1CCC[C@H]1C(=O)N[C@H]1c2ccccc2C[C@H]1OCCCCCCO[C@@H]1Cc2ccccc2[C@@H]1NC(=O)[C@@H]1CCCN1C(=O)[C@@H](NC(=O)[C@H](C)NC)C1CCCCC1)C1CCCCC1,AUC,[34],262 ng·h/mL
same,half-life,[35],3.6 h
same,Vd,[36],1.4 L/kg
same,clearance,[37],45 mL/min/kg
same,GI50,[12],< 0.1 nM
same,EC50,[13],0.1 nM
CN[C@@H](C)C(=O)N[C@H](C(=O)N1CCC[C@H]1C(=O)N[C@H]1c2ccccc2C[C@H]1OCC#CC#CCO[C@@H]1Cc2ccccc2[C@@H]1NC(=O)[C@@H]1CCCN1C(=O)[C@@H](NC(=O)[C@H](C)NC)C1CCCCC1)C1CCCCC1.Cl.Cl,solubility,[38],> 7000 µg/mL
